Test results as given in ChEMBL document CHEMBL2176911 (J Med Chem, 2012).
Active and inactive are the calls of the source. The rule behind the calls is not given here.

Tests used:
[1] = molecular target: Glycogen synthase kinase-3 alpha (Homo sapiens, UniProt P49840); experiment: Inhibition of human recombinant GSK3alpha expressed in insect cells using YRRAAVPPSPSLSRHSSPHQ-phosphoS-EDEEE as substrate and [gamma33P]ATP after 30 mins by scintillation counting
[2] = molecular target: Glycogen synthase kinase-3 beta (Homo sapiens, UniProt P49841); experiment: Inhibition of human recombinant GSK3beta expressed in insect cells using YRRAAVPPSPSLSRHSSPHQ-phosphoS-EDEEE as substrate and [gamma33P]ATP after 30 mins by scintillation counting
[3] = molecular target: T1, Dual specificity tyrosine-phosphorylation-regulated kinase 4 (Homo sapiens, UniProt Q9NR20); experiment: Inhibition of human recombinant GST-tagged DYRK4 expressed in Escherichia coli using GRSRSRSRSRSR as substrate and [gamma33P]ATP after 30 mins by scintillation counting
T1 sequence (Q9NR20 whole entry): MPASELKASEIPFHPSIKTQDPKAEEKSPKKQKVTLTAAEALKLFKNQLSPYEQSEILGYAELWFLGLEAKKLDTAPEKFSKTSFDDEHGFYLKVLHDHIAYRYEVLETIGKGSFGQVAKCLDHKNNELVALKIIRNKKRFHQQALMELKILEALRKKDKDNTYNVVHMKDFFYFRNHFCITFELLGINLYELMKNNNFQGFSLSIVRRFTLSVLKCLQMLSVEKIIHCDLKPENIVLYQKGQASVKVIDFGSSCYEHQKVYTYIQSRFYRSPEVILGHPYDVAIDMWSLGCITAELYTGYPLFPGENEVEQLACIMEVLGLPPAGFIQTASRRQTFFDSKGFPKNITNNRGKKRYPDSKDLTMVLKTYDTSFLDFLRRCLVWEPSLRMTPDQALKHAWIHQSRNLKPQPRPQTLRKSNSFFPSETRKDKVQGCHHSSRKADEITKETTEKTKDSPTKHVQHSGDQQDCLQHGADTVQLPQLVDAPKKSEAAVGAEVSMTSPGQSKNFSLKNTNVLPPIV

[4] = molecular target: Dual specificity protein kinase CLK1 (Homo sapiens) (UniProt P49759); experiment: Binding affinity to CLK1
[5] = molecular target: Cyclin-dependent kinase 7/ cyclin H (Homo sapiens, UniProt P50613); experiment: Inhibition of human recombinant CDK7/cyclin H expressed in insect cell using YSPTSPSYSPTSPSYSPTSPSKKKK as substrate and [gamma33P]ATP after 30 mins by scintillation counting
Chain of Cyclin-dependent kinase 7/ cyclin H (P51946 whole entry): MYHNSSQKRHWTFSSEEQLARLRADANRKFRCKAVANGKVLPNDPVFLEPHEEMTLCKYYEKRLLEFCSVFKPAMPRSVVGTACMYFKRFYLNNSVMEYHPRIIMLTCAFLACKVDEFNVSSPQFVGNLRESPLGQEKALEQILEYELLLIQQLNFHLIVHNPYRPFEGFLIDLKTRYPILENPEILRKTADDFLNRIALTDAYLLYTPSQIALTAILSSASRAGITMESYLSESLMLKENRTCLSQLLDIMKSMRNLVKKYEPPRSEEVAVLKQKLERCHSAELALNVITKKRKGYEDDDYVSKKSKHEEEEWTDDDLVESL
Chain of Cyclin-dependent kinase 7/ cyclin H (P50613 whole entry): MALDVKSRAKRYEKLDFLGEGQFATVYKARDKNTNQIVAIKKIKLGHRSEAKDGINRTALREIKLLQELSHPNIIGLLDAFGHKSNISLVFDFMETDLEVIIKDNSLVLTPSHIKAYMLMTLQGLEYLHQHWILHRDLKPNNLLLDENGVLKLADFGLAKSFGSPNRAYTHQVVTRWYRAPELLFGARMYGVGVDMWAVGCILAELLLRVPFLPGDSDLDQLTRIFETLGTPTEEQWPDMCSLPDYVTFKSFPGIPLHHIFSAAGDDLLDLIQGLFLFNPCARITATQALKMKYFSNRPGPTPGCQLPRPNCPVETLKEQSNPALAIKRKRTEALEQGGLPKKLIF
Outline: (§1)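 Panel of purified kinases (recombinant from several species plus native enzymes), each assayed radiometrically over a range of inhibitor concentrations; IC50 in μM calculated from the dose-response curves.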

[6] = molecular target: Dual specificity tyrosine-phosphorylation-regulated kinase 3 (Homo sapiens, UniProt O43781); experiment: Inhibition of human recombinant GST-tagged DYRK3 expressed in Escherichia coli using GRSRSRSRSRSR as substrate and [gamma33P]ATP after 30 mins by scintillation counting
[7] = Inhibition of starfish CDK1/cyclin B using histone H1 as substrate and [gamma33P]ATP after 30 mins by scintillation counting; design: species or system Asteroidea; outline: as §1
CDK9/cyclin T1 = CDK9/cyclin T1 (Homo sapiens, UniProt P50750); experiment: Inhibition of human recombinant CDK9/cyclin T expressed in insect cell using YSPTSPSYSPTSPSYSPTSPSKKKK as substrate and [gamma33P]ATP after 30 mins by scintillation counting; outline: as §1
Chain of CDK9/cyclin T1 (O60563 whole entry, the tested form may be a part): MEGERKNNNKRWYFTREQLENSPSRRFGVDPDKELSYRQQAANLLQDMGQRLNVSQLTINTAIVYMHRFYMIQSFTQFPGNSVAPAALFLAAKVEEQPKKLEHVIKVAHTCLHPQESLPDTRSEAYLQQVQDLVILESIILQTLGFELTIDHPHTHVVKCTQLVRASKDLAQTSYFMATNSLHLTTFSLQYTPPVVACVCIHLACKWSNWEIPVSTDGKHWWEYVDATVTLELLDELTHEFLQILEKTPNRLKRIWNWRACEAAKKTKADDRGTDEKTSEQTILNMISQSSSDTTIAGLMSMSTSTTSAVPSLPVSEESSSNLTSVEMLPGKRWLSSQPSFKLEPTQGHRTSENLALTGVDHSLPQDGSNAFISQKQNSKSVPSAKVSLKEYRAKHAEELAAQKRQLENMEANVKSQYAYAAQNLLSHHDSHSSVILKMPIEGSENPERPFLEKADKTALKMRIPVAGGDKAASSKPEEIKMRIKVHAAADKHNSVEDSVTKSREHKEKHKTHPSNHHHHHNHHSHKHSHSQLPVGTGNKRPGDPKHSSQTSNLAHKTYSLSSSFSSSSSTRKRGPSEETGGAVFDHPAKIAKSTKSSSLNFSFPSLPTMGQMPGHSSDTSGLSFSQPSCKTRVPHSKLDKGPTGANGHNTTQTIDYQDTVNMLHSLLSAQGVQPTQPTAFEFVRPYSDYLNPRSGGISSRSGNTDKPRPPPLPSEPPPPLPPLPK
Chain of CDK9/cyclin T1 (P50750 whole entry, the tested form may be a part): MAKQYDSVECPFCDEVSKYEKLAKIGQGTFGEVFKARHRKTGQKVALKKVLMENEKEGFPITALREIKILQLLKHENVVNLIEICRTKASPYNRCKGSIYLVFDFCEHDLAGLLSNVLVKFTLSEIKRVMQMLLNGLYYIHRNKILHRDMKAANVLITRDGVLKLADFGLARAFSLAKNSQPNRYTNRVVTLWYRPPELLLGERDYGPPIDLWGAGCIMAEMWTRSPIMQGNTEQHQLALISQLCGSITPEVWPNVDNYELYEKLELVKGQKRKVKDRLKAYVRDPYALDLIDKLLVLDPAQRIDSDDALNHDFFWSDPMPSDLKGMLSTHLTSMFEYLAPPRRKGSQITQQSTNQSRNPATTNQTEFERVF

[8] = molecular target: T2, Dual specificity tyrosine-phosphorylation-regulated kinase 1A (Rattus norvegicus, UniProt Q63470); experiment: Inhibition of rat recombinant C-terminal truncated GST-tagged DYRK1A expressed in Escherichia coli using GRSRSRSRSRSR as substrate and [gamma33P]ATP after 30 mins by scintillation counting
[9] = molecular target: T3, Dual specificity tyrosine-phosphorylation-regulated kinase 2 (Homo sapiens) (UniProt Q92630); experiment: Binding affinity to DYRK2
T3 sequence (whole entry): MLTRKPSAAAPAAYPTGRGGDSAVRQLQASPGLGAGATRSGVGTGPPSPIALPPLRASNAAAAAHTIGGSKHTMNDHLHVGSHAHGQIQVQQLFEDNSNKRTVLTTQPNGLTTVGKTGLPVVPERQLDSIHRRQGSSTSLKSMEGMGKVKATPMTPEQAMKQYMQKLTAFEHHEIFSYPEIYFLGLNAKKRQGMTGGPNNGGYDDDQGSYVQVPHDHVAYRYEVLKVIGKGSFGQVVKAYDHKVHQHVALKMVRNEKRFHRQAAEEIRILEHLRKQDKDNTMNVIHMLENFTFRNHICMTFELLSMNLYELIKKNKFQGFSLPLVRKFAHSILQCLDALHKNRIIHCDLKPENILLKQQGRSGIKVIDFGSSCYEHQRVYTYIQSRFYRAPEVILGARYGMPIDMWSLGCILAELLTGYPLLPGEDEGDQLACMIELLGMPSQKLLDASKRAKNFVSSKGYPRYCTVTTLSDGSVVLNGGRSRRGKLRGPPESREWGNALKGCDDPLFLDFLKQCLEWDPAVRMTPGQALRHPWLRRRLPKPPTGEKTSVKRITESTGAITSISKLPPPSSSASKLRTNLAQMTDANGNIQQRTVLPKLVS

Plasmodium falciparum = experiment: Inhibition of Plasmodium falciparum recombinant GSK3 expressed in Escherichia coli using YRRAAVPPSPSLSRHSSPHQ-phosphoS-EDEEE as substrate and [gamma33P]ATP at 10 uM after 30 mins by scintillation counting
[10] = molecular target: Dual specificity tyrosine-phosphorylation-regulated kinase 2 (Homo sapiens, UniProt Q92630); experiment: Inhibition of human recombinant GST-tagged DYRK2 expressed in Escherichia coli using GRSRSRSRSRSR as substrate and [gamma33P]ATP after 30 mins by scintillation counting
[11] = Inhibition of pig […] isolated from brain using RRKHAAIGpSAYSITA as substrate and [gamma33P]ATP after 30 mins by scintillation couting; design: species or system Sus scrofa; outline: as §1
[12] = molecular target: Serine/threonine-protein kinase pim-1 (Homo sapiens, UniProt P11309); experiment: Inhibition of human recombinant PIM1 expressed in Escherichia coli using histone H1 as substrate and [gamma33P]ATP after 30 mins by scintillation counting
Chain of Serine/threonine-protein kinase pim-1 (P11309 whole entry): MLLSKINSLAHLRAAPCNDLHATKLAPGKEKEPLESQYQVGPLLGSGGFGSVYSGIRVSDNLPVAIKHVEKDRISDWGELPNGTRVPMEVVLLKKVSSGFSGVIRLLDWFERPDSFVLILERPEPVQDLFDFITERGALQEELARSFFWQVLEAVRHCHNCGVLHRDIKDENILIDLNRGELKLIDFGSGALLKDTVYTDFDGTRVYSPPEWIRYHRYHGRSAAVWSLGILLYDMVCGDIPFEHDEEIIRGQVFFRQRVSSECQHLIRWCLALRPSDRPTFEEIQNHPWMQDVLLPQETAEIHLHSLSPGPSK

[13] = molecular target: Mitogen-activated protein kinase 1 (Rattus norvegicus, UniProt P63086); experiment: Inhibition of rat recombinant ERK2 using Ets1 as substrate and [gamma33P]ATP as substrate after 30 mins by scintillation counting; outline: as §1
Chain of Mitogen-activated protein kinase 1 (P63086 whole entry): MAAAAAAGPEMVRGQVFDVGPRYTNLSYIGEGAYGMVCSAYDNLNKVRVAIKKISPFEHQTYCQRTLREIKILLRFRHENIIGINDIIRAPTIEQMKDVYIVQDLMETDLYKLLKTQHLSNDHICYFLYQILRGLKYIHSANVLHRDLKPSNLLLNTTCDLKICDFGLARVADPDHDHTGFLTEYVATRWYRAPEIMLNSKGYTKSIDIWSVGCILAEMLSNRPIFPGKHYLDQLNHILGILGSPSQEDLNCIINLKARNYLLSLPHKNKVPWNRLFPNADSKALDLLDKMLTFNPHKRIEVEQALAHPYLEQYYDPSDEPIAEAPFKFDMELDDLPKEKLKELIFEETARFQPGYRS

[14] = molecular target: Dual specificity protein kinase CLK2 (Mus musculus, UniProt O35491); experiment: Inhibition of mouse recombinant GST-tagged CLK2 expressed in Escherichia coli using GRSRSRSRSRSR as substrate and [gamma33P]ATP after 30 mins by scintillation counting; outline: as §1
Chain of Dual specificity protein kinase CLK2 (O35491 whole entry): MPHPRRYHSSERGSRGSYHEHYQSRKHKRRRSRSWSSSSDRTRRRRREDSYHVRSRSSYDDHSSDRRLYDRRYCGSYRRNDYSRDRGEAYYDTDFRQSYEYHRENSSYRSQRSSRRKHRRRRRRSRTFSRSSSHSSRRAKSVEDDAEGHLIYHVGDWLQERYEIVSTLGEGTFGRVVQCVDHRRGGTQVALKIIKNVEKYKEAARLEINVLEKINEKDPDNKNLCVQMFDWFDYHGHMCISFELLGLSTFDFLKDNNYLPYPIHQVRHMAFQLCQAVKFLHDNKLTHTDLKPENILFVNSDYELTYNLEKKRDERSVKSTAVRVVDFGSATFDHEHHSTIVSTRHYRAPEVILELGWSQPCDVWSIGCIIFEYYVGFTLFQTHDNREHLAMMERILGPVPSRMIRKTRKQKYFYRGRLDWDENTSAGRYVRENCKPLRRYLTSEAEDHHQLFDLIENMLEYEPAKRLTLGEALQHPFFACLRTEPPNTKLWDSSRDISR

[15] = molecular target: Dual specificity protein kinase CLK1 (Mus musculus, UniProt P22518); experiment: Inhibition of mouse recombinant GST-tagged CLK1 expressed in Escherichia coli using GRSRSRSRSRSR as substrate and [gamma33P]ATP after 30 mins by scintillation counting; outline: as §1
Leishmania major = experiment: Inhibition of Leishmania major recombinant CK1 expressed in Escherichia coli using RRKHAAIGpSAYSITA as substrate and [gamma33P]ATP at 10 uM after 30 mins by scintillation counting
[16] = molecular target: T2, Dual specificity tyrosine-phosphorylation-regulated kinase 1A; experiment: Inhibition of rat DYRK1A isolated from brain using KKISGRLSPIMTEQ as substrate and [gamma33P]ATP after 30 mins by scintillation counting
[17] = molecular target: Dual specificity protein kinase CLK3 (Homo sapiens, UniProt P49761); experiment: Binding affinity to CLK3
Chain of Dual specificity protein kinase CLK3 (Homo sapiens, UniProt P49761) (P49761 whole entry, looked up): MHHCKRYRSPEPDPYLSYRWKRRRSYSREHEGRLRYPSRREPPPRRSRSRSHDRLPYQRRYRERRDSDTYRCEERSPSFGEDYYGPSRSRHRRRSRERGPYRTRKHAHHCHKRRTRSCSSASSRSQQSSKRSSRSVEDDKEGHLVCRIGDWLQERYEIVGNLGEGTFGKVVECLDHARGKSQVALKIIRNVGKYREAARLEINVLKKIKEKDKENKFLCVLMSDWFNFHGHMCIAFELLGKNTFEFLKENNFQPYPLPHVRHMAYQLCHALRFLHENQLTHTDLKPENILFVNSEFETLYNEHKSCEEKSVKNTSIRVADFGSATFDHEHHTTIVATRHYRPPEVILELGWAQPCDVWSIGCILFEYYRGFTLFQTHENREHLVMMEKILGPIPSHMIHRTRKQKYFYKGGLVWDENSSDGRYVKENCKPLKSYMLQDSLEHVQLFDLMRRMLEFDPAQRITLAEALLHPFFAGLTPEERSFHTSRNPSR

[18] = molecular target: Cyclin-dependent kinase 2/cyclin A (Homo sapiens, UniProt P24941); experiment: Inhibition of CDK2/cyclin A using [gamma33P]ATP after 30 mins by scintillation counting; assay type: protein-complex assay; outline: as §1
[19] = molecular target: Glycogen synthase kinase-3 (Sus scrofa, UniProt B2LUN4+I6LNT8); experiment: Inhibition of pig GSK3alpha/beta isolated from brain using YRRAAVPPSPSLSRHSSPHQ-phosphoS-EDEEE as substrate and [gamma33P]ATP after 30 mins by scintillation counting; outline: as §1
[20] = molecular target: Casein kinase II (Homo sapiens) (UniProt P67870+P68400+P19784); experiment: Inhibition of human recombinant CK2 using RRREDEESDDEE as substrate and [gamma33P]ATP at 10 uM after 30 mins by scintillation counting; assay type: protein-complex assay
[21] = molecular target: Dual specificity protein kinase CLK3 (Mus musculus, UniProt O35492); experiment: Inhibition of mouse recombinant GST-tagged CLK3 expressed in Escherichia coli using GRSRSRSRSRSR as substrate and [gamma33P]ATP after 30 mins by scintillation counting; outline: as §1
Chain of Dual specificity protein kinase CLK3 (Mus musculus, UniProt O35492) (O35492 whole entry): as the sequence (P49761 whole entry, looked up) above, with L55I, R64H, Y83C, P86S, G99A, T484S counted along it

[22] = molecular target: Dual specificity protein kinase CLK4 (Mus musculus, UniProt O35493); experiment: Inhibition of mouse recombinant GST-tagged CLK4 expressed in Escherichia coli using GRSRSRSRSRSR as substrate and [gamma33P]ATP after 30 mins by scintillation counting
Chain of Dual specificity protein kinase CLK4 (Mus musculus, UniProt O35493) (O35493 whole entry): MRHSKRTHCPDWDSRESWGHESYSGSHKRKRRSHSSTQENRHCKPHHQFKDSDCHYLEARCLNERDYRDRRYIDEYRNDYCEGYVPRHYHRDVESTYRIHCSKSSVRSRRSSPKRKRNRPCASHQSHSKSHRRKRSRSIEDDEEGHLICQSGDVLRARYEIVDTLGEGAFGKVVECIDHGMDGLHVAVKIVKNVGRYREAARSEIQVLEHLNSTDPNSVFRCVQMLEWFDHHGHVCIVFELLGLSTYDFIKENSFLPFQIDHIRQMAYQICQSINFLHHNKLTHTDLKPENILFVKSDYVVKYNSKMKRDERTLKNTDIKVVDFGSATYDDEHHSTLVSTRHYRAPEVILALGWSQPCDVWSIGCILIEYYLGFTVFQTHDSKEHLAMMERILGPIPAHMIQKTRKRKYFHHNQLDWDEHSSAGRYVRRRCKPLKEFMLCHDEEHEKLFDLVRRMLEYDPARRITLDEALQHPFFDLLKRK

[23] = molecular target: Dual specificity protein kinase CLK4 (Homo sapiens, UniProt Q9HAZ1); experiment: Binding affinity to CLK4

Chain of Glycogen synthase kinase-3 alpha (P49840 whole entry): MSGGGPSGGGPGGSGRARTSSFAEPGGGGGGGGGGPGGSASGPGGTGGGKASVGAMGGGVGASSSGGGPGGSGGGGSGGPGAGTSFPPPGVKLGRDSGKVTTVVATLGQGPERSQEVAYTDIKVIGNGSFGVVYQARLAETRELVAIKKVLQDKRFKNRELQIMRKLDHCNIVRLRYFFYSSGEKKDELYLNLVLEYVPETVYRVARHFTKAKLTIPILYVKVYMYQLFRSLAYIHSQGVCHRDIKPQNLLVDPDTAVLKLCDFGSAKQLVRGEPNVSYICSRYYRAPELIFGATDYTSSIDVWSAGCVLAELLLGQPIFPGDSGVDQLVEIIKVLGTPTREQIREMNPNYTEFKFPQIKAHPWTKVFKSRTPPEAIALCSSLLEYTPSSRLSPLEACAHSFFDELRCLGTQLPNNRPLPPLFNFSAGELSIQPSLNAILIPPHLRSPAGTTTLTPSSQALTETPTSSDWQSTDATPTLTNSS

## CN1C(=O)/C(=C/c2ccc3c(c2)OCO3)N=C1N [LEUCETTAMINE B]
[1]
  IC50: 7.7 µM
[2]
  IC50: > 10 µM
[3]
  IC50: > 10 µM
[4]
  Activity: Active
[5]
  IC50: > 10 µM
[6]
  IC50: 1400 nM
[7]
  IC50: > 10 µM
CDK9/cyclin T1
  IC50: > 10 µM
[8]
  IC50: 920 nM
[9]
  Activity: Active
Plasmodium falciparum
  inhibition: inactive
[10]
  IC50: 2000 nM
[11]
  IC50: > 10 µM
[12]
  IC50: > 10 µM
[13]
  IC50: > 10 µM
[14]
  IC50: 2100 nM
[15]
  IC50: 66 nM
Leishmania major
  inhibition: inactive
[16]
  IC50: 900 nM
[17]
  Activity: Active
[18]
  IC50: > 10 µM
[19]
  IC50: 2.9 µM
[20]
  inhibition: inactive
[21]
  IC50: 1800 nM
[22]
  IC50: 150 nM
[23]
  Activity: Active
